This is a sample that favours compounds with a hit; in the whole collection about 1.3% have one here.
S1P4 agonist: human S1P4 receptor agonism; AID 1509; activation, % at 4.98 µM; S1P4-expressing cell line, agonist reporter assay; O95977; 0.35% of 220,000 active; in the data active = activation above about 11%;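 also: 0% = DMSO vehicle and 100% = reference agonist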
Biofilm kill mix: mixture kills Candida albicans biofilm cells. C. albicans biofilm persisters + clotrimazole, fluorescence viability; primary screen in compound mixtures of four per well. inhibition, % at 7.6 µM. 0.02% of 120,000 active. AID 1242;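 active = inhibition above 30.3% in the primary screen of four-compound pools, then above 30% when the compound was retested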;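 also: compounds exposed to preformed 24 h biofilms for 48 h; 0% = untreated biofilm control and 100% = clotrimazole plus chlorhexidine kill blank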
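Incubation: 24 h biofilm formation, then 48 h compound exposure, 37 °C | Material: C. albicans biofilms | Buffer or medium: RPMI/MOPS medium, pH 7.0 | Measured by: 2-h Alamar Blue fluorescence, 535/590 nm excitation/emission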
S1P4 antag: blocks the human S1P4 receptor. O95977. 0.26% of 220,000 active. S1P4-expressing cells, antagonist mode, reporter read-out. inhibition, % at 4.98 µM. AID 1510; in the data active = inhibition above about 29%;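 also: 0% = wells stimulated with agonist and 100% = vehicle wells without agonist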
Dynein transport: dynein cargo transport inhibition. 3617.4 mouse cells, GR-EGFP nuclear translocation imaging; test concentration mostly 20 µM; stimulated with dexamethasone, 1 µM; stronger effect = lower value. z-score, hits read low. 0.47% of 220,000 active. AID 1381;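 active = plate z-score of nuclear minus cytoplasmic receptor signal below a set negative limit, without overly bright fluorescence or cell loss, cut at about -3.5 in these data, passing the limit was not always enough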;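 also: z-score of nuclear minus cytoplasmic ring GR-EGFP intensity difference per well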
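medium = tetracycline-free induction medium containing charcoal-stripped FBS | probe or stimulus = dexamethasone, 1.0 µM final | timing = 48 h induction, then 1 h compound, then 30 min agonist, 37 °C | detection = automated 10x imaging of fixed Hoechst-stained cells | read-out basis = nuclear versus cytoplasmic GR-EGFP signal, averaged per well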
TbHK1 inh: blocks Trypanosoma brucei hexokinase 1 activity | 0.11% of 220,000 active | recombinant TbHK1, G6PDH-coupled NADH A340 | inhibition, % at 10 µM;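 active = inhibition of 50% or more in the single-dose primary screen; inactive = inhibition below 50%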
S1P3 antagonist: blocks the human S1P3 receptor | Q99500 | CHO S1P3 NFAT-BLA reporter, FRET fluorescence, antagonist mode | inhibition, % at 4.98 µM | 0.27% of 170,000 active;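 active = inhibition above the plate cutoff, the mean inhibition of test wells on that plate plus 3 SD, cut at about 28% in these data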;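 also: cells challenged with S1P at its EC80 of 0.8 µM; blue over green emission ratio from cleaved BLA substrate after 4 h stimulation; 0% = S1P-stimulated wells and 100% = unstimulated DMSO-only wells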
S1P4 ag conf: confirmation of human S1P4 receptor agonists | shares compounds with S1P4 agonist | S1P4 agonist cell-based reporter assay | activation, % at 4.98 µM | 7% of 740 active; in the data active = activation above about 12%;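 also: 0% = vehicle and 100% = full reference agonist response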
S1P1 agonist: human S1P1 agonism as S1P4 agonist counter-screen | AID 1563 | 4% of 740 active | activation, % at 4.98 µM | shares compounds with S1P4 agonist | S1P1 agonist cell-based assay, activation; in the data active = activation above about 21%;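 also: 0% = vehicle wells and 100% = reference agonist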
Target sequence (P21453 whole entry, looked up): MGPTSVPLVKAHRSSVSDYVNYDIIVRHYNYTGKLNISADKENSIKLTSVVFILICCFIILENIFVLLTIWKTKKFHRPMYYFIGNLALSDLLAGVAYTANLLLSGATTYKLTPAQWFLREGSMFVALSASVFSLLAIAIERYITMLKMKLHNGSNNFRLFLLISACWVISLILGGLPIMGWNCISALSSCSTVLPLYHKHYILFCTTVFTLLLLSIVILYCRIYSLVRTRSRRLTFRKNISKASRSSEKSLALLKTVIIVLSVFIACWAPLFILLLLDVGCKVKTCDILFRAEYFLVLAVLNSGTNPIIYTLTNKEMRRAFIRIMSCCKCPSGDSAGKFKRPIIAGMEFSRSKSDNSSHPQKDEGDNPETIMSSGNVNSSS
* marks the source's active call; other numbers are inactive results.

How did Cc1ccc(CNC(=O)C2CC(c3ccc([N+](=O)[O-])cc3)=NO2)cc1 (stereo not given) do in these assays?
S1P4 agonist: 25*; S1P4 antag: -7; Dynein transport: -0.47; TbHK1 inh: 4; S1P4 ag conf: -1; S1P1 agonist: -7

What do the screens show for `CCOCCN(C(=O)COC)c1cccc(OC)c1`?
S1P4 agonist: 26*; S1P4 antag: -22; Dynein transport: -0.018; TbHK1 inh: -4; S1P4 ag conf: -1; S1P1 agonist: -2

Results for CC(C)c1nc(SCC(=O)Nc2ccc([N+](=O)[O-])cc2Br)n[nH]1 ?
S1P4 agonist: 68*; Biofilm kill mix: 6; S1P4 antag: -11; Dynein transport: 0.55; TbHK1 inh: -7; S1P3 antagonist: -3; S1P4 ag conf: -2; S1P1 agonist: 3

How did CC(=O)C1=C(C)NC(=O)NC1c1ccc(Cl)cc1 (stereo not given) do in these assays?
S1P4 agonist: -1; Biofilm kill mix: -1; S1P4 antag: 6; Dynein transport: -0.046; TbHK1 inh: -1; S1P3 antagonist: -9

What do the screens show for `CCOCCn1c(SC(C)C(C)=O)nc2c1c(=O)[nH]c(=O)n2C` (stereo not given)?
S1P4 agonist: 1; Biofilm kill mix: 21; S1P4 antag: 20; Dynein transport: -1.3; TbHK1 inh: -5; S1P3 antagonist: 3

How did COc1ccc(N2CC(C(=O)NCc3ccccc3)CC2=O)cc1 (stereo not given) do in these assays?
S1P4 agonist: 32*; S1P4 antag: -12; Dynein transport: -0.2; TbHK1 inh: 1; S1P3 antagonist: -1; S1P4 ag conf: 0; S1P1 agonist: 0

What do the screens show for `COC(=O)c1ccc(C(=O)Nc2ccc(C(C)C)cc2N)cc1`?
S1P4 agonist: -1; Biofilm kill mix: 7; S1P4 antag: 11; Dynein transport: -0.047; TbHK1 inh: -2; S1P3 antagonist: 0

Results for COc1cccc(CC(NC(C)=O)C(=O)NC2CCN(c3c(Cc4ccccc4)c(C)nc4ncnn34)CC2)c1OC (stereo not given) ?
S1P4 agonist: 14*; Biofilm kill mix: 7; S1P4 antag: -1; Dynein transport: 0.34; TbHK1 inh: -13; S1P3 antagonist: -7; S1P4 ag conf: -3; S1P1 agonist: -8

How did COc1ccc(CCNC(=O)Nc2ccccc2[N+](=O)[O-])cc1 do in these assays?
S1P4 agonist: 21*; Biofilm kill mix: 24; S1P4 antag: 1; Dynein transport: -0.022; TbHK1 inh: -6; S1P3 antagonist: 7; S1P4 ag conf: -3; S1P1 agonist: -1

How did CC(=O)Nc1nc(C(=O)Nc2c(C)n[nH]c2C)cs1 do in these assays?
S1P4 agonist: 14*; S1P4 antag: -23; Dynein transport: -0.26; TbHK1 inh: -4; S1P3 antagonist: -4; S1P4 ag conf: -2; S1P1 agonist: 2

Results for COc1cc2c3nnc(-c4ccc(F)cc4)c-3cn(Cc3ccccc3F)c2cc1OC ?
S1P4 agonist: 1; Biofilm kill mix: 11; S1P4 antag: -8; Dynein transport: 0.23; TbHK1 inh: 7; S1P3 antagonist: 2

What do the screens show for `COc1ccccc1C1CC(c2ccccc2)=NN1C(=S)Nc1ccccc1` (stereo not given)?
S1P4 agonist: 0; Biofilm kill mix: 11; S1P4 antag: -9; Dynein transport: -1.1; TbHK1 inh: -13; S1P3 antagonist: 11

What do the screens show for `CC1OC23CCCCC2C(C#N)(C(=N)O3)C1(C#N)C#N` (stereo not given)?
S1P4 agonist: 12*; Biofilm kill mix: 13; S1P4 antag: 11; Dynein transport: -1.5; TbHK1 inh: -1; S1P4 ag conf: -1; S1P1 agonist: -1

What do the screens show for `COc1ccc(C2=NN(CCC(=O)NCc3cccs3)C(=O)CC2)cc1`?
S1P4 agonist: 0; Biofilm kill mix: 21; S1P4 antag: -7; Dynein transport: 1.2; TbHK1 inh: 3; S1P3 antagonist: -29

How did O=C(NC1CCN(Cc2ccccc2)CC1)c1cccc(S(=O)(=O)Nc2cc(C(F)(F)F)ccc2Cl)c1 do in these assays?
S1P4 agonist: 25*; Biofilm kill mix: -3; S1P4 antag: -24; Dynein transport: -0.22; TbHK1 inh: -1; S1P3 antagonist: -4; S1P4 ag conf: -2; S1P1 agonist: -2

How did CC(C)(C)OC(=O)NCCc1nnc(SCc2c(Cl)cccc2Cl)o1 do in these assays?
S1P4 agonist: 1; S1P4 antag: -22; Dynein transport: 0.82; TbHK1 inh: 0

Results for Cc1ccc2nc(-c3ccc(NC(=O)CN4CCN(c5ccccn5)CC4)cc3)sc2c1 ?
S1P4 agonist: 0; Biofilm kill mix: 23; S1P4 antag: -14; Dynein transport: -0.91; TbHK1 inh: -30; S1P3 antagonist: 4

Results for Cn1c(=O)c(NC2CCCCC2)c2c3c(cccc31)C(=O)c1ccccc1-2 ?
S1P4 agonist: 2; Biofilm kill mix: 12; S1P4 antag: -8; Dynein transport: -6.1; TbHK1 inh: 0; S1P3 antagonist: 3

What do the screens show for `COc1ccccc1C(=O)c1cc2ccc(O)cc2oc1=O`?
S1P4 agonist: 2; Biofilm kill mix: 7; S1P4 antag: -19; Dynein transport: -0.66; TbHK1 inh: -7; S1P3 antagonist: -2

How did O=C(NCc1ccccc1)C(c1ccc(F)cc1)N(Cc1ccco1)C(=O)c1ccccn1 (stereo not given) do in these assays?
S1P4 agonist: 40*; S1P4 antag: -4; Dynein transport: -0.29; TbHK1 inh: 1; S1P4 ag conf: -3; S1P1 agonist: -3

Results for Cc1cccc(CN(C(=S)Nc2c(C)cccc2C)c2cccnc2)c1 ?
S1P4 agonist: 18*; Biofilm kill mix: 10; S1P4 antag: -25; Dynein transport: -0.014; TbHK1 inh: 10; S1P3 antagonist: -3; S1P4 ag conf: -2; S1P1 agonist: -9

What do the screens show for `CC(C)CCOP(=O)(c1ccccc1)c1ccccc1`?
S1P4 agonist: 58*; Biofilm kill mix: 16; S1P4 antag: -21; Dynein transport: 0.33; TbHK1 inh: -10; S1P3 antagonist: -7; S1P4 ag conf: -1; S1P1 agonist: 2

How did Cc1nc(-c2cccc(NS(=O)(=O)c3cccc4ccccc34)c2)cs1 do in these assays?
S1P4 agonist: 12*; S1P4 antag: 4; Dynein transport: -0.82; TbHK1 inh: -2; S1P4 ag conf: -2; S1P1 agonist: 4

What do the screens show for `CCS(=O)(=O)N1CCC(C(=O)NCCc2ccccc2)CC1`?
S1P4 agonist: 2; S1P4 antag: -19; Dynein transport: -0.74; TbHK1 inh: -2; S1P3 antagonist: 3

Source: PubChem
